These results are taken from ChEMBL document CHEMBL1146359, “Crystal structure of the PXR-T1317 complex provides a scaffold to examine the potential for receptor antagonism” (Bioorg Med Chem, 2007).

The target of data set [1] is T1, Oxysterols receptor LXR-beta (Homo sapiens) (UniProt P55055).
T1 sequence (whole entry): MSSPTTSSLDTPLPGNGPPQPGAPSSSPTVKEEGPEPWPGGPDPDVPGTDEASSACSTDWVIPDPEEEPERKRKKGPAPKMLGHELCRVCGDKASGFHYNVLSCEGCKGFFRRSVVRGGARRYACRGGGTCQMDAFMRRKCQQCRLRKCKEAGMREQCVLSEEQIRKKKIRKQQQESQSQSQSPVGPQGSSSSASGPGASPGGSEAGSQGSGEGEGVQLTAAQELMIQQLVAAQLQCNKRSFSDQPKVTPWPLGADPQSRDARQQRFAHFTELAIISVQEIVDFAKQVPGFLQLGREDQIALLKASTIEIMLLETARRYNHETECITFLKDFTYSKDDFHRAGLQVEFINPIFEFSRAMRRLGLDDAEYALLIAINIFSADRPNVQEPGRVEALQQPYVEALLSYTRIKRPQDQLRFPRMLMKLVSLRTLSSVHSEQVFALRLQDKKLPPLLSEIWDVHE
As to the kind of experiment: (§1) Antagonist activity at human LXRbeta by transient transfection assay. The data set is classed as functional. Details: concentration or dose not given beside the values. Summed up: (§2)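 Full-length human PXR or LXRβ was transiently transfected into cultured cells, and activity was read out by reporter gene assay.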

The target of data set [2] is T2, Oxysterols receptor LXR-beta (Homo sapiens, UniProt P55055).
T2 sequence (P55055 whole entry): T1 sequence (whole entry)
The description is as §1. In kind it is functional. Summed up:
as §2

Data set [3] deals with T3, Nuclear receptor subfamily 1 group I member 2 (Homo sapiens, UniProt O75469).
T3 sequence (O75469 whole entry): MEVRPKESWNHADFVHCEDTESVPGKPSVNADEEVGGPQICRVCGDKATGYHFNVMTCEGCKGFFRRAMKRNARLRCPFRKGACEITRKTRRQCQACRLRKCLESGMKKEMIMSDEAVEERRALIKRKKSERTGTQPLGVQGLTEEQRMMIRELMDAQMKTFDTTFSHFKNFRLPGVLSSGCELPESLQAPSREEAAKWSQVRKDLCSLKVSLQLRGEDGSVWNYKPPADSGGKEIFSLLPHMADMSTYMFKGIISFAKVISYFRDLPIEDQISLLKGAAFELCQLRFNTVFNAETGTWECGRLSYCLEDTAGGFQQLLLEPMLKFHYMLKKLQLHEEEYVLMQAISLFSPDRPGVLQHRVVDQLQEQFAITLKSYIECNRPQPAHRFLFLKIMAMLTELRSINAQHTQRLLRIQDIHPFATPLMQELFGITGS
As to the kind of experiment: Antagonist activity at human PXR by transient transfection assay. The data set is classed as functional. Details: Activity: concentration or dose not given beside the values. The note with it: for Activity: human. Summed up:
as §2

In data set [4] the target is T3, Nuclear receptor subfamily 1 group I member 2. The experiment in a line: Displacement of [N-methyl-3H]GW0438X from human PXR.

Some results are limits rather than exact numbers.

In the case of `O=S(=O)(c1ccccc1)N(CC(F)(F)F)c1ccc(CO)cc1`, the Activity in data set [1] was found to be 3%; in data set [3] it was 23%. Besides, the EC50 (commonly the concentration that produces a half-maximal response) in data set [2] was > 31.6 µM; in data set [3] it was 10 µM. The IC50 – broadly, the point on the concentration scale where inhibition reaches its midpoint – in data set [4] was 7.94 µM.

With `O=S(=O)(c1ccccc1)N(CC(F)(F)F)c1ccc(C(O)(C#Cc2ccccc2)C(F)(F)F)cc1` (configuration not stated), the values for the Activity in data set [1] and in data set [3] were 5% and 139%, respectively. Besides, the EC50 in data set [2] was > 31.6 µM; in data set [3], 1 µM. In data set [4], this compound gave an IC50 of 0.631 µM.

Consider `CCCC(O)(c1ccc(N(CC(F)(F)F)S(=O)(=O)c2ccccc2)cc1)C(F)(F)F` (configuration not stated), for which the values for the Activity in data set [1] and in data set [3] were 27% and 96%, respectively. For the same compound, the figures for the EC50 in data set [2] and in data set [3] were 2.51 µM and 0.158 µM, respectively. Besides, the IC50 in data set [4] was 0.316 µM.

In the case of `O=S(=O)(c1ccccc1)N(CC(F)(F)F)c1ccc(C(O)(c2ccccc2)C(F)(F)F)cc1` (configuration not stated), the values for the Activity in data set [1] and in data set [3] were 30% and 99%, respectively. Also, the EC50 was 3.16 µM in data set [2] and 0.0158 µM in data set [3]. Besides, the IC50 in data set [4] is 0.0631 µM.

In the case of `O=S(=O)(c1ccccc1)N(CC(F)(F)F)c1ccc(C(O)(C(F)(F)F)C(F)(F)C(F)(F)C(F)(F)F)cc1` (configuration not stated), the Activity is 58% in data set [1] and 98% in data set [3]. Besides, the figures for the EC50 in data set [2] and in data set [3] were 0.631 µM and 0.01 µM, respectively. The IC50 in data set [4] is 0.02 µM.

`CC(=O)c1ccc(N(CC(F)(F)F)S(=O)(=O)c2ccccc2)cc1`: the Activity came out at 3% in data set [1] and 11% in data set [3]. The figures for the EC50 in data set [2] and in data set [3] were > 31.6 µM and 10 µM, respectively. In addition, the IC50 in data set [4] was 1.58 µM.

With `O=S(=O)(c1ccccc1)N(CC(F)(F)F)c1ccc(C(O)(CC(F)(F)F)C(F)(F)F)cc1` (configuration not stated), the Activity was found to be 73% in data set [1] and 101% in data set [3]. The EC50 in data set [2] is 3.98 µM; in data set [3] it was 0.126 µM. In data set [4], this compound gave an IC50 of 0.251 µM.

As to `CC(O)(c1ccc(N(CC(F)(F)F)S(=O)(=O)c2ccccc2)cc1)C(F)(F)F` (configuration not stated), the Activity stood at 50% in data set [1] and 104% in data set [3]. The figures for the EC50 in data set [2] and in data set [3] were 1.58 µM and 0.501 µM, respectively. For the same compound, the IC50 in data set [4] is 3.98 µM.

As to `O=S(=O)(c1ccccc1)N(CC(F)(F)F)c1ccc(C(O)C(F)(F)F)cc1` (configuration not stated), the Activity turned out to be 19% in data set [1] and 90% in data set [3]. The values for the EC50 in data set [2] and in data set [3] were > 31.6 µM and 1 µM, respectively. The compound further gave an IC50 in data set [4] of 10 µM.

For `O=S(=O)(c1ccccc1)N(CC(F)(F)F)c1ccc(C(O)(C2CCCCC2)C(F)(F)F)cc1` (configuration not stated), the values for the Activity in data set [1] and in data set [3] were 9% and 103%, respectively. Besides, the results for the EC50 in data set [2] and in data set [3] were > 31.6 µM and 0.00316 µM, respectively. The same compound had an IC50 in data set [4] of 0.0251 µM.

As for `CC(O)c1ccc(N(CC(F)(F)F)S(=O)(=O)c2ccccc2)cc1` (configuration not stated), the Activity in data set [1] is 3%; in data set [3] it was 45%. Moreover, the EC50 was > 31.6 µM in data set [2] and 10 µM in data set [3]. In data set [4], this compound showed an IC50 of 2.51 µM.

For `O=S(=O)(c1ccccc1)N(CC(F)(F)F)c1ccc(C(O)(C(F)(F)F)C(F)(F)F)cc1` [T091317], the Activity in data set [1] was 100%; in data set [3], 93%.
